Source: PubChem BioAssay (several laboratories)
Many of the other results were omitted from the sample, so hits are more common in it than they were.
Calb FLC: affects C. albicans growth with fluconazole; hit rate 0.57% among 300,000; C. albicans CaCi-2 (fluconazole-resistant clinical isolate) + fluconazole, Alamar Blue growth, 48 h; growth inhibition, % (test concentration not listed);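 active = growth inhibition above about 58% in most replicates, limit read from the data, passing the limit was not always enough; inconclusive = exactly half the replicates above a set limit; inactive = most replicates below a set limit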;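 also: all wells also contain fluconazole at 8 µg/ml as a sub-toxic cotreatment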
L major viab: Leishmania major promastigote growth inhibition. AID 1063. hit rate 9% among 200,000. inhibition, % at 10 µM. Leishmania major promastigotes, resazurin fluorescence viability; in the data active = inhibition above about 50%;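 also: promastigotes grown with compound for 44 hours at 28 °C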
NALP1 yeast inh: inhibitors of NALP1 inflammasome in yeast | S. cerevisiae NALP1/ASC/caspase-1 growth, X-gal OD620, 72 h | inhibition, % at 10 µM | hit rate 0.61% among 280,000 | AID 2071; in the data active = inhibition mostly above about 24%, no sharp cut-off; inactive = mostly below about 32%
NLRP3 yeast inh: inhibitors of NALP3 inflammasome in yeast | inhibition, % at 10 µM | Yeast reconstituted NLRP3/ASC/caspase-1, beta-gal luminescence, 24 h | hit rate 0.39% among 330,000 | AID 2825;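 active = inhibition of 50% or more; inactive = inhibition below 50%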
PolyA inhibitor: yeast polyadenylation inhibition | S. cerevisiae SKY197-pL101 polyadenylation reporter, beta-gal luminescence; efflux-impaired pdr1/pdr3 knockout yeast; score 100 = 6 SD above DMSO | hit rate 0.02% among 300,000 | activity score, % at 12 µM | AID 1875;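 active = lowest replicate activity score at least 50, where 100 means six control SD above control mean; inconclusive = lowest score under 50 but half or more replicates reach 50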;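 also: yeast exposed to compound for 9 h at 30 °C; higher score means more reporter readthrough which indicates perturbed polyadenylation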
T cruzi inh: blocks replication of Trypanosoma cruzi | inhibition, % (concentration not given with the values) | hit rate 1.4% among 300,000 | T. cruzi beta-gal in NIH3T3, luminescence, 90 h | AID 1885;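 active = mean inhibition across valid replicates above about 55%, limit read from the data; inconclusive = mean below that limit but half or more replicates reach it; inactive = mean below it, under half of replicates reach it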;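 also: signal also drops with host cell toxicity which is not excluded here; higher percent means less beta-gal luminescence so fewer parasites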
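assay system = mouse NIH/3T3 fibroblasts infected with β-gal-expressing T. cruzi Tulahuen C4 | input = 5,000 NIH/3T3 host cells per well | buffer or medium = DMEM plus 2% FBS | timing = 3 h host attachment, then at least 90 h co-culture | measured by = GalScreen luminescence, 60 min | evaluation = luminescence reflecting intracellular parasite burden, expressed as percent inhibition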
Numbers stand for hits; – = inactive; ? = inconclusive; · = not tested or not shown.

SMILES | Calb FLC | L major viab | NALP1 yeast inh | NLRP3 yeast inh | PolyA inhibitor | T cruzi inh
Cc1noc(NC(=O)c2ccc(Cl)c(Cl)c2)c1Cl | 89.4 | – | – | – | ? | –
CSc1nc(NCc2ccccc2)c2c3c(sc2n1)CN(C)CC3 | – | – | – | – | – | 55
COc1cccc(/C=C/C(=C2\C(=O)N(c3ccccc3)N=C2C)c2ccc(Br)cc2)c1OC | · | 99 | · | · | · | ·
CC1CCC(NC(=O)c2ccc3c(c2)S(=O)(=O)c2ccccc2C3=O)CC1 (configuration not stated) | – | · | · | – | – | –
Cc1ccc(-n2nc(C)c(/C=N/NC(=O)c3cccnc3)c2Cl)cc1 | – | 56.7 | – | – | – | –
O=C(N/N=C/c1cc([N+](=O)[O-])ccc1O)C1CCCCC1 | – | 97 | – | – | – | –
CCCn1c(N2CCN(CC(=O)Nc3ccc4c(c3)OCCO4)CC2)nc2ccccc21 | – | 79.2 | – | – | – | –
CCOC(=O)c1cnc(-n2nc(C)cc2C)nc1Nc1ccc(C)cc1 | – | – | – | · | – | –
CCN1C(=O)C2(SC(NC(C)=O)=NN2C(C)=O)c2cc(C)cc(C)c21 (configuration not stated) | – | 71 | – | – | – | –
O=[N+]([O-])c1ccc(/C=N/N2CCCCC2)cc1 | – | · | – | – | – | –
COC(=O)C1=C(CN2CCc3ccccc32)NC(=O)NC1c1cc(C)ccc1C (configuration not stated) | – | 70.4 | – | – | – | –
COC(=O)c1c(NC(=O)CN(C)CC(=O)Nc2ccc(C)cc2)sc2c1CCC(C)C2 (configuration not stated) | · | · | · | – | · | ·
CC(C)(C)N(Cc1ccccc1)C(=O)COC(=O)/C=C/c1ccc2c(c1)OCO2 | · | · | · | – | · | ·
CC(C)(Cc1ccccc1)/[N+]([O-])=C\c1ccc(C(F)(F)F)cc1 | – | · | · | – | – | –
COc1cccc(NC(=S)/C(=C(\[O-])c2cc(C)n(-c3ccccc3F)c2C)[n+]2ccc(N(C)C)cc2)c1 | – | – | – | – | – | 75
OCC1(Cc2ccc(Cl)cc2)CCN(Cc2ccc(F)c(F)c2)CC1 | – | · | · | – | – | –
CCN(C(=O)Cn1nnc(-c2ccccc2)n1)C1CCS(=O)(=O)C1 (configuration not stated) | – | · | · | – | – | –
COc1ccc(/C=N/NC(=O)c2ccc(Br)cc2)c(OC)c1 | – | – | – | – | – | –
OC1(c2ccc3ccccc3c2)CCN(Cc2ccccc2)C1 (configuration not stated) | – | 93.9 | – | – | – | –
C/C(=N\Nc1nc2ccccc2[nH]1)c1ccc(N2CCOCC2)cc1 | – | 100 | – | – | – | –
Cc1cc(=O)oc2cc(OCC(=O)Nc3ccc(CN4CCOCC4)cc3)c(Cl)cc12 | – | · | – | – | – | –
COc1ccc2c(c1)CC/C(=C/c1ccncc1)C2=O | – | 74.9 | – | – | – | –
Nc1ccc(-c2cc3ccccc3oc2=O)cc1 | – | · | – | – | – | –
CN(C)CCCN(Cc1ccccc1)C(=S)Nc1cccc(C(F)(F)F)c1 | – | 60 | – | – | – | –
CCN1CCN(CC(O)COc2ccc(Cl)cc2)CC1 (configuration not stated) | – | 88.6 | – | – | – | –
SMILES | Calb FLC | L major viab | NALP1 yeast inh | NLRP3 yeast inh | PolyA inhibitor | T cruzi inh
S=c1[nH]c(-c2ccc(Br)cc2)cn1CCc1ccccc1 | – | – | – | – | – | –
CCOCCCn1c(=N)c(C(=O)NCc2ccc3c(c2)OCO3)cc2c(=O)n3ccccc3nc21 | – | – | – | – | – | 59.5
Cc1ccc2c(Cl)cc(Cl)c(OCC(=O)Nc3ccc(C)c(S(=O)(=O)N(C)C)c3)c2n1 | – | 68.4 | – | – | – | –
c1cncc(CNc2nc(-c3cccnc3)nc3ccccc23)c1 | – | · | – | – | – | –
CN=C(Nc1ccc(Br)cc1)SC1CC(=O)N(c2ccc(OC)cc2)C1=O (configuration not stated) | – | – | – | – | – | –
CCOc1cc(/C=N/N=C(N)N)ccc1OCc1ccc(Cl)cc1 | 105 | 100 | – | · | – | –
Cc1c(/C=N/NC(=O)COc2ccccc2[N+](=O)[O-])c2ccccc2n1C | ? | 56 | – | – | – | –
CCn1c(=S)sc2c(=O)n(-c3ccccc3)c(SC)nc21 | ? | 87 | – | – | – | –
Cc1ccc(OCC(=O)NNC(=O)c2ccoc2C)c(Br)c1 | – | 72.3 | – | – | – | –
CC(=O)c1cccc(N=c2scc(-c3ccc(S(=O)(=O)N4CCOCC4)cc3)n2CCO)c1 | ? | 95 | – | – | – | –
O=C(c1cccc(OC2CCN(C3CCCC3)CC2)c1)N1CCCCCCC1 | – | 88.9 | – | – | – | –
CC1CCCC(C)N1S(=O)(=O)c1ccc(S(=O)(=O)NCCc2ccncc2)cc1 (configuration not stated) | – | – | – | – | – | 57
CCC(=O)Nc1nc2ccc(NC(C)=O)cc2s1 | – | – | – | – | – | –
CCOC(=O)N1CCN(S(=O)(=O)c2ccc3[nH]c(=O)oc3c2)CC1 | – | · | – | – | – | –
CCN(CCCNS(=O)(=O)c1cc(-c2cc(C)no2)ccc1C)Cc1ccccc1 | – | · | – | – | – | –
Cc1sc2nc(C3CC3)nc(SCC(=O)N3CCCc4ccccc43)c2c1C | – | 93.5 | – | – | – | –
CC1(C)NC(=O)N(CC(=O)OCC(=O)Nc2cccc(S(N)(=O)=O)c2)C1=O | – | – | – | – | – | –
Cc1ccccc1C(=O)NCCNC(=O)c1cnccn1 | – | · | – | – | – | –
CCOC(=O)C1=C(C)NC(C)=C(C(=O)OCC)C1c1cccs1 | – | – | – | – | – | –
O=C(CN1C(=O)c2ccccc2C1=O)NC1CCC(O)CC1 (configuration not stated) | · | · | · | – | · | ·
O=C(N/N=C/c1cc([N+](=O)[O-])ccc1O)c1ccc(COc2ccc3c(c2)CCC3)o1 | 93 | · | – | – | – | ?
Cc1ccc(N(NC(=O)C(O)(c2ccccc2)c2ccccc2)C(=O)CCl)cc1 | – | 88 | – | – | – | –
COc1ccc(C(=O)OCCNC(=O)c2c(Cl)nc3ccccn23)cc1 | – | – | – | – | – | –
COc1ccc2[nH]c3c(=O)n(Cc4ccc(C(=O)N5CCCC5)cc4)c(=S)[nH]c3c2c1 | – | – | – | – | – | –
CC(C)[C@H](NC(=O)c1ccc(Cl)c([N+](=O)[O-])c1)C(=O)NCc1ccc(Cl)cc1Cl | – | 52.5 | – | – | – | –
SMILES | Calb FLC | L major viab | NALP1 yeast inh | NLRP3 yeast inh | PolyA inhibitor | T cruzi inh
CCOc1cccc2sc(Nc3nc4ccc(NC(C)=O)cc4s3)nc12 | – | 80.2 | – | – | – | 56.6
O=C(CSc1ccsc1[N+](=O)[O-])NCc1ccco1 | ? | – | – | – | – | –
CCOC(=O)c1ccc2[nH]c3ccccc3c2c1 | – | – | – | – | – | –
Cc1cccc(C(=O)OCC(=O)N2CC(C)CC(C)C2)c1C (configuration not stated) | · | · | · | – | · | ·
CN1CCCN(Cc2nc(-c3cccc(C(F)(F)F)c3)no2)CC1 | – | 99.2 | – | – | – | –
Cc1nc2scc(-c3ccccc3)c2c(=O)n1N | – | – | – | – | – | –
